Laboratory results as given in ChEMBL document CHEMBL1126705, “16 beta-([18F]fluoro)estrogens: systematic investigation of a new series of fluorine-18-labeled estrogens as potential imaging agents for estrogen-receptor-positive breast tumors” (J Med Chem, 1993).

Key:
Rattus norvegicus [1] = experiment: Tested in vivo for the biodistribution in rat liver at 1 hour after intravenous dose of 50 microCi of the drug and 15 u g of estradiol; format: ADME, organism-based
In short: (§1)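 Immature (25-day-old) female Sprague-Dawley rats, ether-anesthetized, given the fluorine-18-labeled estrogen by femoral vein injection in 10% ethanol saline. […] Other groups were killed by decapitation at 1 or 3 h. Blood and organs were weighed and gamma-counted. Data are % injected dose/g, mean ± SD, typically n = 5 per group.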

Rattus norvegicus [2] = experiment: Tested in vivo for the biodistribution in rat uterus/blood at 1 hour after intravenous dose of 50 microCi of the drug and 15 ug of estradiol; format: ADME, organism-based
In short: (§2)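 Female Sprague-Dawley rats, 25 days old (~40–53 g), ether-anesthetized, given the 18F-labeled estrogen iv via femoral vein in 10% ethanol saline. […] Others were sacrificed by decapitation at 1 or 3 h. Blood and organs were excised, weighed and gamma counted as % injected dose/g, mean ± SD, typically n = 5 (4–6).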

Rattus norvegicus [3] = experiment: Tested in vivo for the biodistribution in rat muscle at 1 hour after intravenous dose of 50 microCi of drug in 10%ethanol saline; format: ADME, organism-based, Muscle tissue; in short: as §1
Rattus norvegicus [4] = experiment: Tested in vivo for the biodistribution in rat uterus at 1 hour after intravenous dose of 50 microCi of drug in 10%ethanol saline; format: ADME, organism-based; in short: as §2
Rattus norvegicus [5] = experiment: Tested in vivo for the biodistribution in rat uterus/muscle at 1 hour after intravenous dose of 50 microCi of drug in 10%ethanol saline; format: ADME, organism-based, Muscle tissue; in short: as §2
Rattus norvegicus [6] = experiment: Tested in vivo for the biodistribution in rat liver at 1 hour after intravenous dose of 50 microCi of drug in 10%ethanol saline; format: ADME, organism-based; in short: as §1
Rattus norvegicus [7] = experiment: Tested in vivo for the biodistribution in blood of female rat after 3 hours following an intravenous dose of 50 microCi of drug in 10%ethanol saline; format: ADME, organism-based
In short: (§3)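 Ether-anesthetized 25-day-old female Sprague-Dawley rats (~40–53 g) got the [18F] tracer in 10% ethanol saline via femoral vein. Rats were decapitated at 1 or 3 h, and blood and organs were weighed and gamma-counted. Values are % injected dose/g as mean ± SD, n = 5 per time point.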

Rattus norvegicus [8] = experiment: Tested in vivo for the biodistribution in rat fat at 1 hour after intravenous dose of 50 microCi of drug in 10%ethanol saline; format: ADME, organism-based, Adipose tissue; in short: as §3
[9] = Partition coefficient (logP); format: physicochemical; conditions: octanol/water
In short: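 Octanol/water log P estimated from log k'w measured by reversed-phase HPLC (Minick method) on a C8 silica column.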

Rattus norvegicus [10] = experiment: Tested in vivo for the biodistribution in rat liver after 3 hours following an intravenous dose of 50 microCi of drug in 10%ethanol saline; format: ADME, organism-based; in short: as §1
Rattus norvegicus [11] = experiment: Tested in vivo for the biodistribution in rat thymus at 1 hour after intravenous dose of 50 microCi of drug in 10%ethanol saline; format: ADME, organism-based; in short: as §1
Rattus norvegicus [12] = experiment: Tested in vivo for the biodistribution in rat uterus/blood after 3 hours following an intravenous dose of 50 microCi of drug in 10%ethanol saline; format: ADME, organism-based; in short: as §2
Rattus norvegicus [13] = experiment: Tested in vivo for the biodistribution in rat bone at 1 hour after intravenous dose of 50 microCi of the drug and 15 ug of estradiol; format: ADME, organism-based, Bone element
[14] = molecular target: T1, Alpha-fetoprotein (Rattus norvegicus) (UniProt P02773); experiment: Relative binding affinity for Alphafetoprotein
T1 sequence (whole entry): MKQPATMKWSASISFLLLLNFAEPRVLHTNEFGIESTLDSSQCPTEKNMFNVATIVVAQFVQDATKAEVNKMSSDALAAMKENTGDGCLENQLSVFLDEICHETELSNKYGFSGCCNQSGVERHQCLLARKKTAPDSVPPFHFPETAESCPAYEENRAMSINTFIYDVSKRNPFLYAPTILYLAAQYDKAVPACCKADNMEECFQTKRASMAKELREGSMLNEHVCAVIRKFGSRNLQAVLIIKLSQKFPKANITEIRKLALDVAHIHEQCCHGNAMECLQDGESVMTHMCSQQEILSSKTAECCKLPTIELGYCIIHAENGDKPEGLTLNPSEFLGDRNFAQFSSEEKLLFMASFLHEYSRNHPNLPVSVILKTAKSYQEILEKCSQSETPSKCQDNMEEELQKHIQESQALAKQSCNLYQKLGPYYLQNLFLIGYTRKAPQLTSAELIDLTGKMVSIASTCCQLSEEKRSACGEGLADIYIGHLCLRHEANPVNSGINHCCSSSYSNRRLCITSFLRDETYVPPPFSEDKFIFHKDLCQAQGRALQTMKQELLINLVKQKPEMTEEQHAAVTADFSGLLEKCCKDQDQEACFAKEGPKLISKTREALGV

Rattus norvegicus [15] = experiment: Tested in vivo for the biodistribution in rat uterus at 1 hour after intravenous dose of 50 microCi of the drug and 15 ug of estradiol; format: ADME, organism-based; in short: as §2
Rattus norvegicus [16] = experiment: Tested in vivo for the biodistribution in rat bone at 1 hour after intravenous dose of 50 microCi of drug in 10%ethanol saline; format: ADME, organism-based, Bone element; in short: as §3
[17] = molecular target: T2, Estrogen receptor (Rattus norvegicus) (UniProt P06211+Q62986)
Rattus norvegicus [18] = experiment: Tested in vivo for the biodistribution in rat kidney at 1 hour after intravenous dose of 50 microCi of the drug and 15 u g of estradiol; format: ADME, organism-based; in short: as §1
Rattus norvegicus [19] = experiment: Tested in vivo for the biodistribution in rat ovaries at 1 hour after intravenous dose of 50 microCi of drug in 10%ethanol saline; format: ADME, organism-based, Female gonad; in short: as §1
Rattus norvegicus [20] = experiment: Tested in vivo for the biodistribution in rat bone after 3 hours following an intravenous dose of 50 microCi of drug in 10%ethanol saline; format: ADME, organism-based, Bone element; in short: as §3
[21] = molecular target: T2, Estrogen receptor (Rattus norvegicus); remark: listed apart in the source
[22] = molecular target: T3, Sex hormone-binding globulin (Homo sapiens) (UniProt P04278); experiment: Relative binding affinity against sex steroid binding protein (SBP)
T3 sequence (whole entry): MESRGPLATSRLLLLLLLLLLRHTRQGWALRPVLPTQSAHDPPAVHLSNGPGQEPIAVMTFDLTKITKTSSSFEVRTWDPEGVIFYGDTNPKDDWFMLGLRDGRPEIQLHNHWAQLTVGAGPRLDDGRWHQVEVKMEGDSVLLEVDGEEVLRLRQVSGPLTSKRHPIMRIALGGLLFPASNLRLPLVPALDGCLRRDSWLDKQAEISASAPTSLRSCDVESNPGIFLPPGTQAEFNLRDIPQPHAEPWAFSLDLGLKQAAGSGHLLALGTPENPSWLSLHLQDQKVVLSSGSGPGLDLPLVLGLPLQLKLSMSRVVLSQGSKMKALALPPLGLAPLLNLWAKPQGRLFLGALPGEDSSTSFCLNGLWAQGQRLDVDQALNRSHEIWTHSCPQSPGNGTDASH

Rattus norvegicus [23] = experiment: Tested in vivo for the biodistribution in rat kidney after 3 hours following an intravenous dose of 50 microCi of drug in 10%ethanol saline; format: ADME, organism-based; in short: as §3
Rattus norvegicus [24] = experiment: Tested in vivo for the biodistribution in rat ovaries at 1 hour after intravenous dose of 50 microCi of the drug and 15 ug of estradiol; format: ADME, organism-based, Female gonad; in short: as §1
Rattus norvegicus [25] = experiment: Tested in vivo for the biodistribution in rat thymus after 3 hours following an intravenous dose of 50 microCi of drug in 10%ethanol saline; format: ADME, organism-based; in short: as §1
Rattus norvegicus [26] = experiment: Tested in vivo for the biodistribution in rat ovaries after 3 hours following an intravenous dose of 50 microCi of drug in 10%ethanol saline; format: ADME, organism-based, Female gonad; in short: as §1
Rattus norvegicus [27] = experiment: Tested in vivo for the biodistribution in rat thymus at 1 hour after intravenous dose of 50 microCi of the drug and 15 ug of estradiol; format: ADME, organism-based; in short: as §1
Rattus norvegicus [28] = experiment: Tested in vivo for the biodistribution in rat uterus/muscle after 3 hours following an intravenous dose of 50 microCi of drug in 10%ethanol saline; format: ADME, organism-based, Muscle tissue; in short: as §2
Rattus norvegicus [29] = experiment: Tested in vivo for the biodistribution in rat uterus after 3 hours following an intravenous dose of 50 microCi of drug in 10%ethanol saline; format: ADME, organism-based; in short: as §1
Rattus norvegicus [30] = experiment: Tested in vivo for the biodistribution in rat fat at 1 hour after intravenous dose of 50 microCi of the drug and 15 ug of estradiol; format: ADME, organism-based, Adipose tissue
Rattus norvegicus [31] = experiment: Tested in vivo for the biodistribution in rat uterus/blood at 1 hour after intravenous dose of 50 microCi of drug in 10%ethanol saline; format: ADME, organism-based; in short: as §2
Rattus norvegicus [32] = experiment: Tested in vivo for the biodistribution in rat kidney at 1 hour after intravenous dose of 50 microCi of drug in 10%ethanol saline; format: ADME, organism-based; in short: as §3
Rattus norvegicus [33] = experiment: Tested in vivo for the biodistribution in rat muscle at 1 hour after intravenous dose of 50 microCi of the drug and 15 ug of estradiol; format: ADME, organism-based, Muscle tissue; in short: as §1
Rattus norvegicus [34] = experiment: Tested in vivo for the biodistribution in rat uterus/muscle at 1 hour after intravenous dose of 50 microCi of the drug and 15 ug of estradiol; format: ADME, organism-based, Muscle tissue; in short: as §2
[35] = Tested in vivo for the biodistribution in rat fat after 3 hours following an intravenous dose of 50 microCi of drug in 10%ethanol saline; set-up: species or system Adipose tissue; in short: as §3
Rattus norvegicus [36] = experiment: Tested in vivo for the biodistribution in blood of female rat at 1 hour after intravenous dose of 50 microCi of drug in 10%ethanol saline; format: ADME, organism-based; in short: as §3
Rattus norvegicus [37] = experiment: Tested in vivo for the biodistribution in blood of female rat at 1 hour after intravenous dose of 50 microCi of the drug and 15 u g of estradiol; format: ADME, organism-based
Rattus norvegicus [38] = experiment: Tested in vivo for the biodistribution in rat muscle after 3 hours following an intravenous dose of 50 microCi of drug in 10%ethanol saline; format: ADME, organism-based, Muscle tissue; in short: as §1

CO[C@H]1C[C@]2(C)[C@@H](O)[C@@H](F)C[C@H]2[C@@H]2CCc3cc(O)ccc3[C@H]21
Injected (Rattus norvegicus [1]): 1.397%
Injected (dose/g) (Rattus norvegicus [2]): 3.73%
Injected (dose/g) (Rattus norvegicus [3]): 0.251%
Injected (dose/g) (Rattus norvegicus [4]): 6.12%
Injected (dose/g) (Rattus norvegicus [5]): 25.57%
Injected (Rattus norvegicus [6]): 1.178%
Injected (Rattus norvegicus [7]): 0.117%
Injected (Rattus norvegicus [8]): 0.516%
logP [9]: 2.35
Injected (dose/g) (Rattus norvegicus [10]): 0.893%
Injected (dose/g) (Rattus norvegicus [11]): 0.391%
Injected (Rattus norvegicus [12]): 43.47%
Injected (dose/g) (Rattus norvegicus [13]): 0.604%
relative binding affinity (RBA) [14]: 0.062
Injected (Rattus norvegicus [15]): 0.671%
Injected (dose/g) (Rattus norvegicus [16]): 0.515%
BSI [17]: 34
Injected (dose/g) (Rattus norvegicus [18]): 0.579%
Injected (Rattus norvegicus [19]): 2.466%
Injected (Rattus norvegicus [20]): 0.646%
NSB [21]: 0.39
relative binding affinity (RBA) [22]: 0.087
Injected (Rattus norvegicus [23]): 0.429%
Injected (Rattus norvegicus [24]): 0.417%
Injected (dose/g) (Rattus norvegicus [25]): 0.175%
Injected (Rattus norvegicus [26]): 1.409%
Injected (dose/g) (Rattus norvegicus [27]): 0.135%
Injected (Rattus norvegicus [28]): 47.73%
Injected (Rattus norvegicus [29]): 4.813%
Injected (Rattus norvegicus [30]): 0.338%
Injected (dose/g) (Rattus norvegicus [31]): 41.7%
Injected (Rattus norvegicus [32]): 0.946%
Injected (Rattus norvegicus [33]): 0.149%
Injected (dose/g) (Rattus norvegicus [34]): 4.49%
Injected [35]: 0.402%
Injected (Rattus norvegicus [36]): 0.148%
Injected (Rattus norvegicus [37]): 0.184%
Injected (dose/g) (Rattus norvegicus [38]): 0.107%
